# Reference: ChEMBL document CHEMBL3297708, “Lead optimization of a novel series of imidazo[1,2-a]pyridine amides leading to a clinical candidate (Q203) as a multi- and extensively-drug-resistant anti-tuberculosis agent” (J Med Chem, 2014)
# Legend:
# [1] = test system: Mycobacterium tuberculosis; experiment: Antimycobacterial activity against Mycobacterium tuberculosis H37Rv in liquid broth culture medium; assay type: functional
# In short: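 M. tuberculosis H37Rv replicating in liquid broth culture medium; MIC80 determined, i.e. concentration inhibiting 80% of growth.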
# [2] = test system: Mycobacterium tuberculosis; experiment: Antimycobacterial activity against Mycobacterium tuberculosis H37Rv in macrophages; assay type: functional
# In short: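 M. tuberculosis H37Rv replicating inside macrophages; intracellular MIC80 determined, i.e. concentration inhibiting 80% of growth.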
# [3] = Half life in human liver microsomes; assay type: ADME
# In short: (§1)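 Metabolic stability measured by incubation in human or mouse liver microsomal preparations; half-life reported.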
# [4] = Half life in mouse liver microsomes; assay type: ADME; in short: as §1
# [5] = Solubility of the compound in phosphate buffer at pH 7.4; assay type: physicochemical
# [6] = Solubility of the compound in aqueous solution at pH 2.1; assay type: physicochemical
# Cytochrome P450 3A4 = Cytochrome P450 3A4 (Homo sapiens, UniProt P08684); experiment: Inhibition of recombinant CYP3A4 (unknown origin) by LC/MS/MS analysis; assay type: ADME
# In short: (§2)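 Recombinant CYP enzymes (5 pmol/mL) with substrate, in 100 mM potassium phosphate pH 7.4, 3.3 mM MgCl2, with or without 1 mM NADPH; incubated 10 min (CYP1A2, CYP2C9), 20 min (CYP2C19, CYP2D6), or 3 min (CYP3A4); stopped with cold stop solution containing tolbutamide internal standard; metabolite measured by LC-MS/MS.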
# Cytochrome P450 2D6 = Cytochrome P450 2D6 (Homo sapiens, UniProt P10635); experiment: Inhibition of recombinant CYP2D6 (unknown origin) by LC/MS/MS analysis; assay type: ADME; in short: as §2
# Cytochrome P450 1A2 = molecular target: T1, Cytochrome P450 1A2 (Homo sapiens, UniProt P05177); experiment: Inhibition of recombinant CYP1A2 (unknown origin) by LC/MS/MS analysis; assay type: ADME; in short: as §2
# T1 sequence (P05177 whole entry): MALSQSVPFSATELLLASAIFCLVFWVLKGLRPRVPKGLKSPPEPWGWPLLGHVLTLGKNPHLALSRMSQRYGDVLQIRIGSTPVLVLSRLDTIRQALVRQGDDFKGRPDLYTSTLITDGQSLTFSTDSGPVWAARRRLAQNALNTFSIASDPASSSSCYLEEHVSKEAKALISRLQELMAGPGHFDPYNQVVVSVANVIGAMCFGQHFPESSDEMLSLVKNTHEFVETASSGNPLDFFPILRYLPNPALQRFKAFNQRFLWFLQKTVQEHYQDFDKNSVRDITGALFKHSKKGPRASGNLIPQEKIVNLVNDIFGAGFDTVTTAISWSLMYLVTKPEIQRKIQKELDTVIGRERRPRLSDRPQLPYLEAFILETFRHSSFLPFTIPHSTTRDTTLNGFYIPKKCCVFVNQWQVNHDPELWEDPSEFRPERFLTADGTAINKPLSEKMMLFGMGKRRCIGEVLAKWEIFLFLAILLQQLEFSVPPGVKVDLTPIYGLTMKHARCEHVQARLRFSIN
# Cytochrome P450 2C9 = Cytochrome P450 2C9 (Homo sapiens, UniProt P11712); experiment: Inhibition of recombinant CYP2C9 (unknown origin) by LC/MS/MS analysis; assay type: ADME; in short: as §2
# Cytochrome P450 2C19 = Cytochrome P450 2C19 (Homo sapiens, UniProt P33261); experiment: Inhibition of recombinant CYP2C19 (unknown origin) by LC/MS/MS analysis; assay type: ADME; in short: as §2
# [7] = Elimination half life in mouse at 2 mg/kg, iv; assay type: ADME, organism-based; set-up: dose 2 mg/kg, route intravenous; conditions: in vivo, read-out: beta t1/2 (converted)
# In short: (§3)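 Mice dosed at 2 mg/kg i.v. and 10 mg/kg p.o.; plasma sampled and PK parameters (half-life, clearance, volume of distribution, Cmax, Tmax, AUC, oral bioavailability) derived from the plasma concentration–time profiles.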
# [8] = Clearence in mouse at 2 mg/kg, iv; assay type: ADME, organism-based; set-up: dose 2 mg/kg, route intravenous; conditions: in vivo; in short: as §3
# [9] = Volume of distribution at steady state in mouse at 2 mg/kg, iv; assay type: ADME, organism-based; set-up: dose 2 mg/kg, route intravenous; conditions: in vivo, read-out: Vdss; in short: as §3
# [10] = Cmax in mouse at 10 mg/kg, po; assay type: ADME, organism-based; set-up: dose 10 mg/kg, route oral; conditions: in vivo; in short: as §3
# [11] = Tmax in mouse at 10 mg/kg, po; assay type: ADME, organism-based; set-up: dose 10 mg/kg, route oral; conditions: in vivo; in short: as §3
# [12] = AUC (0 to infinity) in mouse at 10 mg/kg, po; assay type: ADME, organism-based; set-up: time infinity, dose 10 mg/kg, route oral; conditions: plasma; in short: as §3
# [13] = Oral bioavailability in mouse at 10 mg/kg; assay type: ADME, organism-based; conditions: in vivo; in short: as §3
# [14] = Half life in mouse at 10 mg/kg, po; assay type: ADME, organism-based; set-up: dose 10 mg/kg, route oral; conditions: in vivo; in short: as §3
# [15] = test system: Mycobacterium tuberculosis; experiment: Antimycobacterial activity against Mycobacterium tuberculosis H37Rv infected in BALB/c mouse assessed as lung bacterial load at 15 mg/kg administered 3 weeks after infection via oral gavage for 28 days, five times per week measured per lung (reference value: 7.24 +/- 0.17 log10 CFU); assay type: functional
# In short: (§4)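 BALB/c mice infected intranasally with 2 x10^2 to 2 x 10^3 CFU M. tuberculosis H37Rv; oral gavage treatment started 3 weeks post-infection, given five times per week for 28 days; lung bacterial burden enumerated as log10 CFU per lung; values reported ± spread; untreated infected mice as baseline.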
# [16] = test system: Mycobacterium tuberculosis; experiment: Antimycobacterial activity against Mycobacterium tuberculosis H37Rv infected in BALB/c mouse assessed as lung bacterial load administered 3 weeks after infection via oral gavage for 28 days, five times per week measured per lung; assay type: functional, organism-based; in short: as §4
# Cytochrome P450 2C19, sequence (P33261 whole entry): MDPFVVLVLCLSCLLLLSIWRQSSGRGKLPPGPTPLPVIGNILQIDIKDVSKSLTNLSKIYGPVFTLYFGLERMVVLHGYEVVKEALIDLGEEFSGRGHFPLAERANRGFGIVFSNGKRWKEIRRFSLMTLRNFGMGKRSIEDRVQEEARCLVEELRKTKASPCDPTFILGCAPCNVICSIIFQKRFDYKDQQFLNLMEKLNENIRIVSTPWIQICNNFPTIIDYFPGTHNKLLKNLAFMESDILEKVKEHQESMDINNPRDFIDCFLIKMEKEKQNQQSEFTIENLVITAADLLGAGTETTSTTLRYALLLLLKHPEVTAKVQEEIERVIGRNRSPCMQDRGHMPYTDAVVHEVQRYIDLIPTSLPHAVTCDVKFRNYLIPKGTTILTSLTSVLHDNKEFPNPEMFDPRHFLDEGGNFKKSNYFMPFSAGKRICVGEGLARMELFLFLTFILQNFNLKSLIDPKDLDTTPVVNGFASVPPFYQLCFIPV
# Cytochrome P450 2D6, sequence (P10635 whole entry): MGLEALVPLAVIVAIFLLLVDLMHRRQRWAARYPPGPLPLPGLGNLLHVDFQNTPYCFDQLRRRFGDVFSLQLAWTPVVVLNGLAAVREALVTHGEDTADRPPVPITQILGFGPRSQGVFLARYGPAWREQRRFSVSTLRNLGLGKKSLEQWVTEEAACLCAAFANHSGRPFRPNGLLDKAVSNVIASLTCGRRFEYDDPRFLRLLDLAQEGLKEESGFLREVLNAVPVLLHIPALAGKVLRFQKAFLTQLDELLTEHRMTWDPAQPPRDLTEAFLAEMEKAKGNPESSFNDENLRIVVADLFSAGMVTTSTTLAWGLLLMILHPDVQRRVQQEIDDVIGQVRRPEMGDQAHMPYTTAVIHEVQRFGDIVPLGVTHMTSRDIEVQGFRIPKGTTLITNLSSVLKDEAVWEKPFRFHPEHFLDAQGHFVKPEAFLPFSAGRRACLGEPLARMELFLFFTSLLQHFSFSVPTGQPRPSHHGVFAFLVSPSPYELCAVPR
# Cytochrome P450 3A4, sequence (P08684 whole entry): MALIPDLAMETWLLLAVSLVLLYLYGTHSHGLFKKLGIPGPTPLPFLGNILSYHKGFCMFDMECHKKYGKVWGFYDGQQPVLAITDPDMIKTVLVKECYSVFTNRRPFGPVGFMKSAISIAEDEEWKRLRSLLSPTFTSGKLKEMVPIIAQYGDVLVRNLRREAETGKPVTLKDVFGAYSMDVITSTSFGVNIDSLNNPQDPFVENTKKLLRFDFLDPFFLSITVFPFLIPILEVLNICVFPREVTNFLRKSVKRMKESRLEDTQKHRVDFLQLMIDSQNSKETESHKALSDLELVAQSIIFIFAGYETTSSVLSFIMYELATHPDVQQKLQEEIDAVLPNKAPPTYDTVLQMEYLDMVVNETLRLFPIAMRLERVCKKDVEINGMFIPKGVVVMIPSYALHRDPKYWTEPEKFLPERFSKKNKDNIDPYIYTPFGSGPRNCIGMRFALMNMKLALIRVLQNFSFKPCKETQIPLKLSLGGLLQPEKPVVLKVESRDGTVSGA
# Cytochrome P450 2C9, sequence (P11712 whole entry): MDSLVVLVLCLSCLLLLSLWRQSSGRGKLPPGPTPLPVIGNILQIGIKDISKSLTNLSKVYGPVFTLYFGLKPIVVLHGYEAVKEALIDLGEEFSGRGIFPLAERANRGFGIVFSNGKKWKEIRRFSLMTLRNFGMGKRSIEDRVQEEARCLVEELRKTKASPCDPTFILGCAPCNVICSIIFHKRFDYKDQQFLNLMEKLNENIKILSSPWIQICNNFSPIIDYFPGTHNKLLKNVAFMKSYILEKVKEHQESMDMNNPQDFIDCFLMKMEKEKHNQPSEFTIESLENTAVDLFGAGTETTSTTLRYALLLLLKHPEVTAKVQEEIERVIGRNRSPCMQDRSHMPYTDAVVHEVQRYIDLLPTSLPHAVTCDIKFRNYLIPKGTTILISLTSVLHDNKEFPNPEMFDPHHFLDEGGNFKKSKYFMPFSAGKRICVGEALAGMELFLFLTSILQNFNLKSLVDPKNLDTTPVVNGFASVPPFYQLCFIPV
SMILES,MIC80 [1] [nM],MIC80 [2] [nM],half-life [3] [h],half-life [4] [h],solubility [5] [µg/mL],solubility [6] [µg/mL],IC50 (Cytochrome P450 3A4) [µM],IC50 (Cytochrome P450 2D6) [µM],IC50 (Cytochrome P450 1A2) [µM],IC50 (Cytochrome P450 2C9) [µM],IC50 (Cytochrome P450 2C19) [µM],other results
CCc1nc2ccc(Cl)cn2c1C(=O)NCc1ccc(-c2ccc(Cl)cc2)cc1,0.9,0.45,1.38,> 1,1.97,1.42,,,,,,
CCc1nc2cc(Cl)ccn2c1C(=O)NCc1ccc(N2CCN(c3ccc(F)cc3)CC2)cc1,5.7,0.3,> 2,0.555,,,> 40,> 40,> 40,> 40,> 40,half-life [7]: 6.15 h; clearance [8]: 1.9 mL/min/kg; Vd [9]: 0.877 L/kg; Cmax [10]: 4450 ng/mL; Tmax [11]: 2 h; AUC(0-inf) [12]: 59600 ng·h/mL; bioavailability [13]: 69.9%; half-life [14]: 9.4 h
CCc1nc2cc(Cl)ccn2c1C(=O)NCc1ccc(N2CCC(c3ccc(F)cc3)CC2)cc1,540,0.66,0.113,0.307,,,2.07,> 40,> 40,0.5,0.6,
CCc1nc2cc(Cl)ccn2c1C(=O)NCc1ccc(N2CCC(c3ccc(Cl)cc3)CC2)cc1,1,0.46,1.12,1.87,,,> 40,> 40,> 40,0.19,0.38,
CCc1nc2ccc(Cl)cn2c1C(=O)NCc1ccc(-c2ccc(C)cc2)cc1,0.7,0.43,0.508,0.677,1.56,1.42,,,,,,
CCc1nc2ccc(Cl)cn2c1C(=O)NCc1ccc(-c2ccc(C#N)cc2)cc1,< 0.5,0.68,> 2,> 1,0.61,1.06,,,,,,
CCc1nc2ccc(Cl)cn2c1C(=O)NCc1ccc(N2CCC(c3ccc(F)cc3)CC2)cc1,< 0.5,0.36,1.04,0.338,3.99,38.5,> 40,> 40,> 40,> 40,> 40,
NNC(=O)c1ccncc1 [ISONIAZID],449,617,,,,,,,,,,log10cfu [15]: 5.01; inhibition [16]: Dose-dependent effect
CCc1nc2cc(Cl)ccn2c1C(=O)NCc1ccc(N2CCN(c3ccc(OC(F)(F)F)cc3)CC2)cc1,1.8,0.11,> 2,> 1,,,> 40,> 40,> 40,0.17,> 40,
CCc1nc2ccc(Cl)cn2c1C(=O)NCc1ccc(N2CCC(c3ccc(OC(F)(F)F)cc3)CC2)cc1 [TELACEBEC],4,1.43,> 2,> 2,1.71,41.5,> 100,> 100,> 100,> 100,> 100,half-life [7]: 16.5 h; clearance [8]: 4 mL/min/kg; Vd [9]: 5.27 L/kg; Cmax [10]: 1490 ng/mL; Tmax [11]: 2 h; AUC(0-inf) [12]: 44100 ng·h/mL; bioavailability [13]: 90.7%; half-life [14]: 23.4 h
CCc1nc2ccc(Cl)cn2c1C(=O)NCc1ccc(N2CCC(c3ccc(Cl)cc3)CC2)cc1,4.1,1.3,0.965,1.93,2.59,39.7,> 40,> 40,> 40,0.26,6.77,
CCc1nc2ccc(Cl)cn2c1C(=O)NCc1ccc(N2CCN(c3ccc(F)cc3)CC2)cc1,< 0.5,0.3,> 2,0.555,1.31,38.5,0.49,> 40,> 40,1.33,1.32,
CCc1nc2ccc(Cl)cn2c1C(=O)NCc1ccc(N2CCN(c3ccc(OC(F)(F)F)cc3)CC2)cc1,< 0.5,0.23,> 2,> 1,1.1,12.1,11.5,> 40,> 40,0.57,> 40,
